Consider one compound from ChEMBL document CHEMBL1687717 (Antimicrob Agents Chemother, 2008).

Activity calls are given as the source filed them. No cut-off for these calls is given here.

One data set relates to Helicobacter. Nature of the data set: Bactericidal activity against Helicobacter at >=20 ug/ml. Type of data set: functional.
The nature of data set [1]: Effect on growth of vaginal Lactobacillus flora in rhesus monkey administered twice daily dose of 5% compound-formulated gel for first 8 weeks followed by 3-weeks rest period and subsequent once daily dose for […] measured 6 months post dose. The following applies: in vivo, topical_or_ocular, 4383 h. The procedure, abridged:
(§1)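 Rhesus macaques (9 on GML, 3 on vehicle per time point) received 1 ml intravaginal gel containing 50 mg GML in K-Y warming gel, or vehicle gel, by needleless syringe. Dosing was twice daily for 8 weeks, then 3 weeks of rest, then once daily for 11 weeks. Vaginal swabs were taken 1 h post-dose, held at 4°C, serially diluted in Todd-Hewitt broth and plated on chocolate agar at 37°C in 7% CO2.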

In a further data set the test system is Gardnerella. Nature of the data set: Bactericidal activity against Gardnerella at >=20 ug/ml. Type of data set: functional.
Data set [2] can be described thus: Effect on growth of Lactobacillus crispatus at 50 ug/ml after 24 hrs. Summed up: (§2)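 L. crispatus grown in Todd-Hewitt broth flasks at 37°C with shaking, with or without nonformulated GML at 20, 50 or 100 µg/ml. The starting inoculum was 3.0 x 10^6/ml. Samples were taken over 24 h for CFU plate counts.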
Data set [3] is described as follows: Effect on lactic acid production in Lactobacillus crispatus at 50 ug/ml after 8 to 24 hrs. Type of data set: ADME. Summed up: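 Todd-Hewitt broth cultures of L. crispatus were started at 3.0 x 10^6/ml with or without nonformulated GML at 50 µg/ml and incubated at 37°C with shaking. Culture pH was measured on samples removed at set times as an acid-production read-out.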

Data set [4] has as its system Lactobacillus crispatus. Nature of the data set: Suppression of cell viability loss of Lactobacillus crispatus in stationary phase culture at 100 ug/ml after 48 hrs.
The nature of data set [5]: Effect on growth of Lactobacillus crispatus using 5% compound-formulated gel after 24 hrs. Summed up:
(§3)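 Agar disk test: paper disks carrying 30 µl of 5% GML in K-Y warming gel were placed on Todd-Hewitt agar lawns of about 10^6 L. crispatus or S. aureus MN8. Plates were incubated overnight at 37°C in 7% CO2 and scored for visible growth inhibition around the disks. Done in quadruplicate.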

Data set [6] concerns Rhesus monkey. Nature of the data set: Toxicity in rhesus monkey assessed as induction of vaginal mucosal lesions administered twice daily dose of 5% compound-formulated gel for first 8 weeks followed by 3-weeks rest period and subsequent once daily dose for […] measured 6 months post dose by extensive colposcopy. Type of data set: organism-based, Macaca mulatta. The conditions noted are these: in vivo, topical_or_ocular, 4383 h.

A further data set has as its system Haemophilus. Nature of the data set: Bactericidal activity against Haemophilus at >=20 ug/ml. In kind it is functional, organism-based.
The subject of data set [7] is Staphylococcus aureus. Nature of the data set: Inhibition of Staphylococcus aureus MN8 infection induced IL-8 production in human HVEC assessed as at 100 ug/ml by enzyme-linked immunosorbent assay. In kind it is functional, organism-based. Summed up:
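Human vaginal epithelial cells in keratinocyte serum-free medium without antibiotics were seeded 2–3 days beforehand in 96-well plates. S. aureus MN8 was grown overnight in Todd-Hewitt broth, washed and resuspended in PBS at pH 7.2. Cells received 10^6–10^8 CFU in triplicate, with or without GML at 100 µg/ml, for 6 h. IL-8 was measured by ELISA.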

The subject of data set [8] is Rhesus monkey. Nature of the data set: Toxicity in rhesus monkey assessed as induction of vaginal inflammation administered twice daily dose of 5% compound-formulated gel for first 8 weeks followed by 3-weeks rest period and subsequent once daily dose for […] measured 6 months post dose by extensive colposcopy. In kind it is organism-based, Macaca mulatta. The following applies: in vivo, topical_or_ocular, 4383 h.

Data set [9] in a line: Effect on growth of Lactobacillus crispatus at 20 ug/ml after 24 hrs. The procedure, abridged: as §2
Data set [10] deals with Lactobacillus crispatus. Nature of the data set: Suppression of cell viability loss of Lactobacillus crispatus in stationary phase culture at 100 ug/ml after 48 hrs. Type of data set: functional. Summed up:
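Stationary-phase L. crispatus broth cultures were incubated a further 48 h at 37°C without GML or with GML at 100 µg/ml. Viable counts were then determined by plating.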

The subject of data set [11] is Human immunodeficiency virus 1. Nature of the data set: Antiviral activity against HIV1 infected in human T cells assessed as inhibition of viral infection at 100 ug/mL. In kind it is functional, organism-based. The following applies: T-cell.
The test system of the next data set is Staphylococcus. Nature of the data set: Effect on growth of vaginal coagulase negative staphylococci flora in rhesus monkey administered twice daily dose of 5% compound-formulated gel for first 8 weeks followed by 3-weeks rest period and subsequent once daily dose for […] measured 6 months post dose. In kind it is functional, organism-based. Summed up:
as §1

Data set [12] concerns Staphylococcus aureus. Nature of the data set: Growth inhibition of Staphylococcus aureus MN8 using 5% compound-formulated gel after 24 hrs. In kind it is functional, organism-based. The procedure, abridged:
as §3

Turning to `CCCCCCCCCCCC(=O)OCC(O)CO` (stereo unspecified) [GLYCEROL MONOLAURATE], the inhibition result (in the data set on Helicobacter; in the data set with Gardnerella; in the data set with Haemophilus; with Staphylococcus aureus [7]; in data set [11]) was “Active” in each case. The Activity entry (in data set [1]; in data set [2]; in data set [3]; in [5]; in the data set with Rhesus monkey [6]; in the data set with Rhesus monkey [8]) was “Non-toxic” in each case. Besides, the Activity result (in [9]; in the data set on Staphylococcus) was “Non-toxic” each time. Also, the result with Lactobacillus crispatus [4] and with Lactobacillus crispatus [10] was Active. Also, the “growth inhibition (GI)” value in the data set with Staphylococcus aureus [12] was “Active”.
